Test results as given in ChEMBL document CHEMBL4052630, “Design, synthesis and evaluation of scutellarein-O-acetamidoalkylbenzylamines as potential multifunctional agents for the treatment of Alzheimer's disease” (Eur J Med Chem, 2017).
Calls of active or inactive are those of the source. No cut-off for these calls is given here.

Key:
[1] = Inhibition of rat serum BuChE using butyrylthiocholine iodide as substrate after 15 mins by Ellman's method; format: ADME
Rattus norvegicus = species: Rattus norvegicus; assay: Selectivity index, ratio of IC50 for rat serum BuChE to IC50 for rat cortex homogenate AChE
Procedure, shortened: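 Modified Ellman assay. AChE from 5% rat cortex homogenate, pre-incubated 5 min with iso-OMPA (4.0 mmol/L). BuChE from 25% rat serum. Enzyme incubated with compound (<1% DMSO) and acetyl- or butyrylthiocholine iodide (1 mmol/L) in phosphate buffer pH 7.4 for 15 min at 37 °C. DTNB added, read at 405 nm. IC50 from 3 independent experiments. Index = BuChE IC50/AChE IC50.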

[2] = Antioxidant activity assessed as trolox equivalents of AAPH radical scavenging activity at 1 to 10 uM preincubated for 15 mins followed by AAPH addition measured every 60 sec for 90 mins by ORAC-FL assay; format: functional
Procedure, shortened: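 ORAC-FL in 75 mM phosphate buffer pH 7.4. Compound at 1–10 µM with fluorescein (150 nM final), pre-incubated 15 min at 37 °C, then AAPH added (12 mM final). Fluorescence read every minute for 90 min, ex 485/em 535 nm. Curves normalised to the FL+AAPH blank. Trolox standard 1–8 µM. Duplicates, ≥3 independent assays. Results given as µM Trolox equivalent per µM compound.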

[3] = target: Acetylcholinesterase (Electrophorus electricus) (UniProt O42275); assay: Mixed type inhibition of electric eel AChE at 10 to 40 nM preincubated for 15 mins followed by varying levels of acetylthiocholine substrate addition by Lineweaver-Burk plot analysis
Sequence of Acetylcholinesterase (Electrophorus electricus) (O42275 24-633 limits assumed): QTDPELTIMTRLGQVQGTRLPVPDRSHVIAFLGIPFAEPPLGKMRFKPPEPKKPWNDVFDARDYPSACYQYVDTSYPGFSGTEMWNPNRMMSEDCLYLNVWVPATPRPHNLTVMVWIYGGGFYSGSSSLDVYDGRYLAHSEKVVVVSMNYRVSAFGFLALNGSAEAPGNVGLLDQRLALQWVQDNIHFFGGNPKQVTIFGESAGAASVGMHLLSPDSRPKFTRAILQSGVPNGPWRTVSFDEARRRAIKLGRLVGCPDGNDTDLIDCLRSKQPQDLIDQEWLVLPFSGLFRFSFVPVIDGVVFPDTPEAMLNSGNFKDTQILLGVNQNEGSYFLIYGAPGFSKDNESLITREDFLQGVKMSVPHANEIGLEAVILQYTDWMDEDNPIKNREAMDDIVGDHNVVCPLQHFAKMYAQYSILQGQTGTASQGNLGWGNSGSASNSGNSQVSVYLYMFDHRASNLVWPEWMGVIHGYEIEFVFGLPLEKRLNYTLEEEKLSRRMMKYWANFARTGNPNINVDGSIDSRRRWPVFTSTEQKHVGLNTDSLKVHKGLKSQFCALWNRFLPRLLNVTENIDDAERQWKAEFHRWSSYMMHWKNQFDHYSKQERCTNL
Procedure, shortened: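 Electric eel AChE (10 µL of 0.5 U/mL) in 0.1 M phosphate pH 8.0 with DTNB, pre-incubated 15 min at 37 °C with three inhibitor concentrations. Acetylthiocholine added at 0.1–0.4 mM and hydrolysis read at 412 nm, with an inhibitor-free control. Lineweaver-Burk plots by weighted least squares; slopes replotted against inhibitor concentration.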

[4] = Metal chelating activity assessed as compound-Cu2+ complex formation by measuring red shift at 37.5 uM after 30 mins by UV-vis spectrophotometric method
Procedure, shortened: (§1)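 UV absorption scanned from 200 to 600 nm after 30 min at room temperature in methanol. Compound and each metal salt (CuCl2, ZnCl2, AlCl3, FeSO4) were at 37.5 µM final. Spectra compared with and without metal.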

[5] = Metal chelating activity assessed as compound-Al3+ complex formation by measuring shift in maximum absorption wavelength at 37.5 uM after 30 mins by UV-vis spectrophotometric method; procedure, shortened: as §1
[6] = Metal chelating activity assessed as mole fraction of compound required to show 1:1 stoichiometry for Cu2+-compound complex up to 37.5 uM after 30 mins by UV-vis spectrophotometric method
Procedure, shortened: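 Molar-ratio titration in methanol: compound fixed at 37.5 µM final with CuCl2 at 3.75-93.75 µM final. Absorbance at 386 nm taken after numerical subtraction of CuCl2 and compound spectra, and plotted against mole fraction of compound. Stoichiometry taken from the intersection of two straight lines.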

Acetylcholinesterase [7] = target: T1, Acetylcholinesterase (Homo sapiens, UniProt P22303); assay: Inhibition of human erythrocyte AChE induced amyloid beta (1 to 40) aggregation at 25 uM after 24 hrs by ThT-based fluorometric method relative to control
T1 sequence (P22303 whole entry): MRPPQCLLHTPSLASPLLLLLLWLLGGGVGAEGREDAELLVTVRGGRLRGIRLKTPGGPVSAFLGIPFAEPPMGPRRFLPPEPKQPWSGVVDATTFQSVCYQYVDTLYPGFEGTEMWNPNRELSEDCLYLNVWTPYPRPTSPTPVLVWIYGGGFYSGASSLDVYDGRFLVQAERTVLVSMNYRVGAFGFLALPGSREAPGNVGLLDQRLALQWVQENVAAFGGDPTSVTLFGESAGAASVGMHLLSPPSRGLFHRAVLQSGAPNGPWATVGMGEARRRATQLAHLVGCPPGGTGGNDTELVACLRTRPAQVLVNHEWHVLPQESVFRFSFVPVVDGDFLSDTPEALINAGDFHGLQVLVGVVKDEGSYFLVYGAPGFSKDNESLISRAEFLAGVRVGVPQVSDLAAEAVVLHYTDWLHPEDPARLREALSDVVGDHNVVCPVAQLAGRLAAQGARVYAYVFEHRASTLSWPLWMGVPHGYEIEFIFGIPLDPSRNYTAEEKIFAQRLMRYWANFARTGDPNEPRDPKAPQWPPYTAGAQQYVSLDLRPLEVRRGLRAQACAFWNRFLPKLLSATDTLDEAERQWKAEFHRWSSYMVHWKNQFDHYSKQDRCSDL
Procedure, shortened: (§2)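 HFIP-pretreated Aβ1-40 (230 µM final) co-incubated 24 h at room temperature with human AChE (2.3 µM; Aβ/AChE 100:1) ± compound in sodium phosphate buffer pH 8.0. Then 5 µM thioflavin T in glycine-NaOH pH 8.5 was added and read at ex 446/em 490 nm. Triplicate. % inhibition calculated from fluorescence with/without inhibitor, each minus its blank (Aβ alone, AChE alone, Aβ+inhibitor).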

[8] = target: Amyloid-beta precursor protein (Homo sapiens) (UniProt P05067); assay: Inhibition of amyloid beta (1 to 42) (unknown origin) self aggregation at 50 uM after 24 hrs by ThT-based fluorometric method relative to control
Sequence of Amyloid-beta precursor protein (Homo sapiens) (P05067 whole entry): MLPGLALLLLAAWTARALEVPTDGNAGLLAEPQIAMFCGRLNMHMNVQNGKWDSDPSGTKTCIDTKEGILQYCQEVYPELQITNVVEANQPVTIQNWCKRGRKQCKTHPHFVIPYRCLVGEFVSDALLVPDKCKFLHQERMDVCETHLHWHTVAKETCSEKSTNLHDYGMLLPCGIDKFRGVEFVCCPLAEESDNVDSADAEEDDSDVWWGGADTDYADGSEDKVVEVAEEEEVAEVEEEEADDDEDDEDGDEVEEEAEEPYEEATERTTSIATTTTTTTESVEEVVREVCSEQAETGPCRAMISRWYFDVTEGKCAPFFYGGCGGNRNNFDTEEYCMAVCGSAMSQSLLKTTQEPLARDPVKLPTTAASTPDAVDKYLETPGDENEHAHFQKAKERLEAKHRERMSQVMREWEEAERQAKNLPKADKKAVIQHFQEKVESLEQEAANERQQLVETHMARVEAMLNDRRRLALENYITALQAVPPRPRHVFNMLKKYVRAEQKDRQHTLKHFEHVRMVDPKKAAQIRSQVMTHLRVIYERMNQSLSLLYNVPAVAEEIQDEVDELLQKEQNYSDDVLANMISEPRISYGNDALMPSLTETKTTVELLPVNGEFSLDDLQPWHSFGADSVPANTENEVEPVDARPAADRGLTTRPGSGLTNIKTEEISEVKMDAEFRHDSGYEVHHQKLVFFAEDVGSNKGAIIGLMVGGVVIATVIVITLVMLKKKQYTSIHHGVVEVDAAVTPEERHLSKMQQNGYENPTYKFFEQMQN
Procedure, shortened: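 Aβ1-42 (25 µM final) incubated 24 h at 37 °C with or without compound (1-50 µM) in 50 mM phosphate buffer pH 7.4. Thioflavin T (5 µM in glycine-NaOH pH 8.5) then added, fluorescence read at ex 446/em 490 nm. Inhibition = (1-IFi/IFc)×100 after background subtraction. Run in triplicate.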

[9] = Cytotoxicity against human SH-SY5Y cells assessed as cell viability at 100 uM after 24 hrs by MTT assay relative to control; format: cell-based; details: read-out: Activity
Procedure, shortened: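 SH-SY5Y cells grown in DMEM with 10% FBS at 37 °C, 5% CO2, seeded 4 × 10^4 cells/well and incubated 24 h. Compounds given at 1, 10 and 100 µM (1% DMSO final) for 24 h. MTT (5 mg/ml) added for 4 h, cells lysed overnight in DMF/SDS, absorbance read at 590 nm against control. Three independent experiments.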

PC-12 = assay: Neuroprotective activity against H2O2-induced cell injury in rat PC12 cells assessed as cell viability at 10 uM preincubated for 24 hrs followed by incubation with H2O2 for 2 hrs measured after 24 hrs by MTT assay (reference value: 43.9%); format: functional; details: read-out: Activity
Procedure, shortened: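 PC12 cells in phenol-red-free DMEM with 10% FCS, plated at 10^5 cells/well. Cells preincubated 24 h with compound (1.0 or 10.0 µM; dissolved in 2% DMSO, diluted in PBS), then exposed to H2O2 100 µM for 2 h. Medium replaced; viability assessed 24 h later by MTT (4 h, 37 °C), lysis in DMF/SDS, A590.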

Mus musculus [10] = assay: Reversal of scopolamine-induced memory impairment in Kunming mouse assessed as step-down latency time at 7.33 mg/kg, po administered 60 mins prior to training trial followed by scopolamine challenge at 30 mins post dose measured 24 hrs after training trial by passive avoidance test; format: functional
Procedure, shortened: (§3)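 Kunming mice, 18–22 g, six weeks old, either sex; 10 per group. Oral dosing 1 h before training (test compound 3.67, 7.33, 22 mg/kg; donepezil 5.0 mg/kg), scopolamine 3 mg/kg i.p. 30 min later. Training: 0.5 mA, 2 s foot shock on stepping off the block. Step-down latency measured 24 h later. Mean ± SEM.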

Mus musculus [11] = assay: Reversal of scopolamine-induced memory impairment in Kunming mouse assessed as step-down latency time at 22 mg/kg, po administered 60 mins prior to training trial followed by scopolamine challenge at 30 mins post dose measured 24 hrs after training trial by passive avoidance test; format: functional; procedure, shortened: as §3
Acetylcholinesterase [12] = target: T1, Acetylcholinesterase; assay: Inhibition of human erythrocyte AChE induced amyloid beta (1 to 40) aggregation after 24 hrs by ThT-based fluorometric method; procedure, shortened: as §2
Mus musculus [13] = assay: Reversal of scopolamine-induced memory impairment in po dosed Kunming mouse assessed as increase in step-down latency time administered 60 mins prior to training trial followed by scopolamine challenge at 30 mins post dose measured 24 hrs after training trial by passive avoidance test; format: functional, organism-based; procedure, shortened: as §3
[14] = Solubility of the compound in water; format: physicochemical; details: buffer

Work on `CCN(CCCCNC(=O)COc1ccc(-c2cc(=O)c3c(O)c(OC)c(OC)cc3o2)cc1)Cc1ccccc1OC` yielded an IC50 [1] greater than 500 µM, a Ratio IC50 (Rattus norvegicus) greater than 9800 and an Activity [2] of 1.13 equiv. For the same compound, the inhibition [3] was “Active”, the Activity [4] was “Active” and the Activity [5] was “Active”. The Activity [6] was 0.99 molar ratio, the inhibition (Acetylcholinesterase [7]) was 32.7% and the inhibition [8] was 75.2%. For the same compound, the viability at 24 h, 100 µM [9] was 82.4%, the viability at 10 µM (PC-12) was 82.7% and the Time (Mus musculus [10]) was 194.3 s. For the same compound, the Time (Mus musculus [11]) was 176.4 s, the inhibition (Acetylcholinesterase [12]) was “Dose-dependent effect” and the Activity (Mus musculus [13]) was “Dose-dependent effect”. For the same compound, the solubility [14] was “Insoluble”.
